Source: PubChem BioAssay (Broad Institute)
FN deposit inh = fibronectin deposition inhibition | hit rate 0.086% among 350,000 | inhibition, % at 12.6 µM | AH1F fibroblasts, Alexa488-fibronectin deposition fluorescence, overnight;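 active = mean inhibition across replicates of 30% or more, regardless of how many single replicates reach that level; inconclusive = mean under 30% yet at least half of replicates reach 30%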
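Assay system: AH1F fibroblast monolayer, labelled fibronectin deposition. Amount: 10000 cells per well. Also added: labelled fibronectin 24 nM. Compound: single-point pinned compound. Incubation: cell attachment 1 h, compound and FN exposure overnight. Detection: fluorescence after three HBSS washes, excitation 485 nm, emission 525 nm. Read-out: inhibition of fibronectin deposition signal.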
rRNA inh HTS = inhibitors of bacterial rRNA selective over humanized ribosomes. E. coli WT GFP vs humanized-ribosome RFP mutants, fluorescence, 24 h; hits give low values; DMSO median 0, no signal -100. hit rate 1.6% among 350,000. AID 720706. GFP signal change (wild-type ribosome), % (concentration not given with the values);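 active = significant combined selectivity score with lowered wild-type GFP, culture density cut under 30%, mutant RFP and density less affected; inactive = any of these conditions unmet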
PGC1a acetyl inh = lowers PGC1a acetylation signal in U2OS cells | AlphaScreen anti-acetyl-lysine; with virally co-expressed GCN5 acetyltransferase | inhibition, % at 15.6 µM | hit rate 0.17% among 350,000;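 active = every replicate shows inhibition of at least 40%; inconclusive = mean inhibition at least 40% but some replicate below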
PglD DTNB = PglD (C. jejuni) enzyme inhibition | AID 602405 | purified PglD enzyme, DTNB colorimetric CoA detection | hit rate 0.098% among 360,000 | inhibition, % at 12.5 µM; in the data active = inhibition above about 16%, passing the limit was not always enough; inconclusive = no clear call, values can overlap the other calls
HIV Env fusion = blocks HIV Env-driven cell-cell fusion. HeLa-JRFL Env/CEM21 cell fusion, luciferase. inhibition, % at 12.3 µM. hit rate 1.1% among 360,000;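 active = mean replicate inhibition score of at least 50 and every replicate individually at or above 50; inconclusive = only one of the two criteria met; inactive = mean below 50 and not all replicates reaching 50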
DENV2 CPE rescue = inhibitors of DENV2 cytopathic effect; DENV2-infected cells, cytopathic effect rescue, plate reader; AID 651640; hit rate 1.7% among 350,000; CPE inhibition, % at 9.99 µM; in the data active = CPE inhibition above about 20%, passing the limit was not always enough; inconclusive = no clear call, values can overlap the other calls; tested in BHK-21 cells
Of the large screens only hits and unclear results are named; the others gave an inactive call; [ ] = another dose, or the depositor's remark. In the library only some 3.5% were active in any assay of this set; here they are far more common.

Cc1ccc(S(=O)(=O)N2CCOCC2)cc1C(=O)OCC(=O)NCc1ccc2c(c1)OCO2	none
CNc1cc(-c2ccc(O)cc2C)ncn1	DENV2 CPE rescue 29
COC(=O)C[C@@H]1CC[C@H]2[C@H](COc3ccc(NC(=O)c4ccc(C(F)(F)F)cc4)cc3C(=O)N2C)O1	none (no result: HIV Env fusion)
O=C(C[C@H]1CC[C@H]2[C@@H](COC[C@H](O)CN2Cc2cccc(C(F)(F)F)c2)O1)NCc1ccc(F)cc1	none (no result: HIV Env fusion)
Cc1c(Cl)cccc1NC(=S)NNc1ncc(C(F)(F)F)cc1Cl	HIV Env fusion 67 (no result: rRNA inh HTS, DENV2 CPE rescue)
COc1cccc(S(=O)(=O)Nc2ccc3c(c2)[C@H]2C[C@@H](CC(=O)NCCc4ccccc4)O[C@H](CO)[C@H]2O3)c1	none (no result: FN deposit inh)
O=C(CCN1CCN(Cc2ccccc2)CC1)Nc1ccc(OCc2ccccc2)cc1	HIV Env fusion 59 (no result: rRNA inh HTS, DENV2 CPE rescue)
O=C(Cc1cccc(NC(=O)C2CCCN(C(=O)C3CCCC3)C2)c1)Nc1ccc(C(=O)N2CCOCC2)cc1 (stereo not drawn)	DENV2 CPE rescue 27 (no result: PGC1a acetyl inh)
CO[C@@H]1CN(C)C(=O)c2ccc(NC(=O)C3CCCC3)cc2OC[C@H](C)N(C(C)=O)C[C@H]1C	none (no result: HIV Env fusion)
O=C(COC(=O)c1cc([N+](=O)[O-])ccc1N1CCOCC1)Nc1ccc(Cl)cc1	rRNA inh HTS -34
CCCN(C)C[C@@H]1Oc2cc(C#Cc3ccccn3)ccc2S(=O)(=O)N([C@@H](C)CO)C[C@@H]1C	none
O=C(Nc1cccc(-n2cnnn2)c1)C1CCCN(C(=O)Cc2cccc(Cl)c2)C1 (stereo not drawn)	DENV2 CPE rescue 61
c1ccc2c(c1)ncn2CCCCOc1ccc2c(c1)CCC2	HIV Env fusion 88 (no result: rRNA inh HTS, PGC1a acetyl inh, DENV2 CPE rescue)
C[C@H](CO)N1C[C@H](C)[C@H](CN(C)Cc2ccc(-c3ccccc3)cc2)Oc2ccc(NC(=O)CCCN(C)C)cc2C1=O	FN deposit inh 53 (no result: HIV Env fusion)
C[C@@H]1CN([C@@H](C)CO)C(=O)Cc2cc(NC(=O)Nc3cccc4ccccc34)ccc2O[C@@H]1CN(C)C(=O)Nc1cccc2ccccc12	none (no result: FN deposit inh)
CN=c1scc(-c2ccccc2F)n1/N=C/c1ccc[nH]1	rRNA inh HTS -22, HIV Env fusion 67 (no result: PglD DTNB)
COc1ccc(S(=O)(=O)Nc2ccc3c(c2)C(=O)N([C@H](C)CO)C[C@H](C)[C@@H](CN(C)CC2CC2)O3)cc1	none (no result: PglD DTNB, HIV Env fusion)
O=C(O)c1cc(N/N=C/c2ccc3c(c2)OCO3)ccc1Cl	none (no result: rRNA inh HTS, PGC1a acetyl inh, PglD DTNB)
Cc1cc(C)nc(Nc2cccc(Cl)c2)n1	none (no result: PGC1a acetyl inh)
CNC(=O)C[C@H]1CC[C@@H]2[C@@H](COc3ccc(NC(=O)Nc4cc(C)cc(C)c4)cc3C(=O)N2C)O1	none
Cc1cccc(COC[C@H](CC(C)C)N2CCN(C(=O)c3ccc(C(F)(F)F)cc3)CCC2=O)c1	none (no result: PGC1a acetyl inh, PglD DTNB)
CCC(=O)NCCc1cc2ccc(C)cc2[nH]c1=O	none
CC(=O)Nc1ccc(NC(=O)c2nc(S(=O)(=O)Cc3ccccc3)ncc2Cl)cc1	FN deposit inh 51 (no result: PGC1a acetyl inh)
Nc1c(C(=O)NCc2ccccc2)c2nc3ccccc3nc2n1CCCN1CCOCC1	none (no result: PGC1a acetyl inh, PglD DTNB)
COC(=O)c1ccccc1NC1=C/C(=N\S(=O)(=O)c2cccs2)c2ccccc2C1=O	none
COC(=O)[C@H](Cc1c[nH]c2ccccc12)NCc1cccc(B(O)O)c1	rRNA inh HTS -24
C[C@H](CO)N1C[C@H](C)[C@H](CN(C)S(=O)(=O)c2cccs2)Oc2ccc(NC(=O)NC3CCCCC3)cc2CC1=O	HIV Env fusion 84[16.7 µM]
COc1ccc(NC(=O)N2CCCCN3[C@H](C2)[C@H](c2ccc(-c4ccccc4C)cc2)[C@@H]3CO)cc1	DENV2 CPE rescue 27 (no result: FN deposit inh, HIV Env fusion)
C[C@H](CO)N1C[C@H](C)[C@@H](CN(C)S(=O)(=O)c2ccc(Cl)cc2)OCCCC[C@H](C)Oc2ccc(NC(=O)Nc3cccc4ccccc34)cc2C1=O	none
C[C@H]1CCCCO[C@H](CN(C)C(=O)CCCN(C)C)[C@@H](C)CN([C@@H](C)CO)C(=O)c2cc(NC(=O)Cc3ccccc3)ccc2O1	DENV2 CPE rescue 29.0
CC(C)CC#Cc1ccc([C@H]2[C@@H](CO)N3CCCCN(S(=O)(=O)c4ccc(F)cc4)C[C@@H]23)cc1	none (no result: FN deposit inh, HIV Env fusion)
O=C(c1ccc(Cl)c(NC2=NC3CS(=O)(=O)CC3S2)c1)N1CCN(c2ccccc2)CC1 (stereo not drawn)	none
Cc1ccc(S(=O)(=O)Nc2ccc(O)c(Sc3ncn[nH]3)c2)cc1	none
CNC[C@@H]1Oc2c(NC(=O)Nc3ccc4c(c3)OCO4)cccc2C(=O)N([C@@H](C)CO)C[C@@H]1C	none
CCOc1ccc(NC(=O)CCCN2C(=S)NC(C)(C)CC2C)cc1 (stereo not drawn)	none (no result: rRNA inh HTS, PGC1a acetyl inh, DENV2 CPE rescue)
C[C@@H]1CCCCO[C@@H](CN(C)C(=O)NC2CCCCC2)[C@@H](C)CN([C@@H](C)CO)C(=O)c2cc(NC(=O)Nc3ccccc3)ccc2O1	DENV2 CPE rescue 44.9
CC(C)(C)C1CCC(=NOC(=O)c2ccc(F)cc2)CC1 (stereo not drawn)	rRNA inh HTS -41 (no result: PglD DTNB)
Cc1cc2oc(C(=O)Nc3ccc(S(=O)(=O)Nc4onc(C)c4C)cc3)cc(=O)c2cc1Cl	rRNA inh HTS -30
Cc1c(C(=O)O)oc2ccc(S(=O)(=O)NC3CCCCCCC3)cc12	rRNA inh HTS -29 (no result: PGC1a acetyl inh, HIV Env fusion)
COc1cccc(C(=O)Nc2ccc3c(c2)OC[C@H](C)N(CC2CC2)C[C@H](C)[C@@H](OC)CN(C)C3=O)c1	none (no result: PGC1a acetyl inh, PglD DTNB, HIV Env fusion, DENV2 CPE rescue)
Cc1c(COC(=O)NC(C)C)c(COC(=O)NC(C)C)c2n1CS(=O)(=O)C2	none (no result: PGC1a acetyl inh, PglD DTNB)
CC(C)c1ccccc1NC(=O)Cn1c(-c2ccccc2Cl)nc2ccccc21	PGC1a acetyl inh 43 (no result: rRNA inh HTS, DENV2 CPE rescue)
Cc1nccn1CC(O)COc1ccc(Cl)cc1Cl (stereo not drawn)	DENV2 CPE rescue 31
C[C@H]1CN([C@@H](C)CO)C(=O)c2cccc(NC(=O)Nc3ccc4c(c3)OCO4)c2O[C@@H]1CN(C)C(=O)Nc1ccc(F)cc1	none (no result: FN deposit inh)
Cc1csc2c(N3CCN(C(=S)Nc4ccc(C(F)(F)F)cc4)CC3)ncnc12	rRNA inh HTS -32
Brc1ccc2ncnc(NCc3ccccc3)c2c1	PGC1a acetyl inh 42 (no result: FN deposit inh, rRNA inh HTS, HIV Env fusion, DENV2 CPE rescue)
Cc1nc(Sc2ccc(Br)cc2)c(C#N)c(C)c1[N+](=O)[O-]	none (no result: PGC1a acetyl inh)
Cn1nc(-c2ccccn2)nc2c(=O)n(C)c(=O)nc1-2	PGC1a acetyl inh 80, HIV Env fusion 68
O=c1[nH]nc(-c2ccc(F)cc2)cc1Cc1cccs1	rRNA inh HTS -20 (no result: PGC1a acetyl inh, PglD DTNB)
COc1cccc(/C=N/Nc2ccc(S(=O)(=O)O)cc2)c1O	none (no result: FN deposit inh, rRNA inh HTS, DENV2 CPE rescue)
COc1ccc(S(=O)(=O)Nc2ccc3c(c2)C(=O)N([C@@H](C)CO)C[C@@H](C)[C@@H](CN(C)Cc2ccc4c(c2)OCO4)OCCCC[C@H](C)O3)cc1	DENV2 CPE rescue 22
C[C@@H]1CCCCO[C@H](CN(C)S(=O)(=O)c2cccs2)[C@@H](C)CN([C@@H](C)CO)C(=O)c2cc(NC(=O)c3ccccc3)ccc2O1	DENV2 CPE rescue 22.8 (no result: FN deposit inh)
COc1ccc2c3c(n(C)c2c1)[C@@H](CO)N(C(=O)c1ccccn1)CC31CCN(C)CC1	DENV2 CPE rescue 35 (no result: FN deposit inh, PglD DTNB, HIV Env fusion)
